The source made the active and inactive calls. No cut-off for these calls is given here.
Tests used:
[1] = target: T1, 5-hydroxytryptamine receptor 3A (Rattus norvegicus, UniProt P35563); assay: Binding affinity to rat 5HT3 receptor
T1 sequence (P35563 whole entry): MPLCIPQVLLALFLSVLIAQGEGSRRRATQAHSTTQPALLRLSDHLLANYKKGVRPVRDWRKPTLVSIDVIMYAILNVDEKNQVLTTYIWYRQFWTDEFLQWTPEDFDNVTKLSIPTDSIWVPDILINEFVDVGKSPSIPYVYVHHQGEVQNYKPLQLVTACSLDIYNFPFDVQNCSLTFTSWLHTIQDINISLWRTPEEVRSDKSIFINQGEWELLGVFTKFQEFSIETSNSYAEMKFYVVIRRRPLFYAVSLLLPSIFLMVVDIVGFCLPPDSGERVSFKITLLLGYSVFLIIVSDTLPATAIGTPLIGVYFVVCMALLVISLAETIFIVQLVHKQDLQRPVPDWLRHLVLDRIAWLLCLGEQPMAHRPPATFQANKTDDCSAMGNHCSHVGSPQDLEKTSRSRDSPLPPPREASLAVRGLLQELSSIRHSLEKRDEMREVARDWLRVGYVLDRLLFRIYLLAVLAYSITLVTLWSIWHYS

[2] = Cmax in dog ECG model; format: ADME, organism-based, Canis lupus familiaris; details: in vivo
Summary of the method: (§1)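 Acute dog ECG cardiovascular safety study; no-observable-adverse-effect dose set, with Cmax measured at that dose.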

[3] = target: T2, Muscarinic acetylcholine receptor M2 (Homo sapiens) (UniProt P08172); assay: Displacement of [3H]AF-DX384 from human muscarinic M2 receptor expressed in CHO cells at 10 uM; format: cell-based
T2 sequence (whole entry): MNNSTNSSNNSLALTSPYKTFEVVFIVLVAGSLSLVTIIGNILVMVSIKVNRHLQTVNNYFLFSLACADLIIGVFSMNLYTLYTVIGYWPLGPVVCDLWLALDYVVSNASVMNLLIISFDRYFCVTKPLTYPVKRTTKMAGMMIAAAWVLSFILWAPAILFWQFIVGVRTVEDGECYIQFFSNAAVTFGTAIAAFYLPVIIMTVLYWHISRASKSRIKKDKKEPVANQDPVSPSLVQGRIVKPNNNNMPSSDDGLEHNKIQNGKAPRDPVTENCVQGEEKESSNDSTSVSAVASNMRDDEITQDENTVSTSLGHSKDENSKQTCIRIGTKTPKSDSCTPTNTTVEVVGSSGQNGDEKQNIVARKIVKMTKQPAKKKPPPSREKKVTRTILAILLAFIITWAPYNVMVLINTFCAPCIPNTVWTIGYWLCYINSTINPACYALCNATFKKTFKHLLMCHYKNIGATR
Summary of the method: (§2)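 Human muscarinic receptors in transfected CHO cells; radioligands [3H]pirenzepine (M1), [3H]AF-DX 384 (M2), [3H]DAMP (M3); percent block at 10 µM.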

[4] = Metabolic stability in human liver microsomes assessed as half life; format: ADME, Microsome
[5] = target: T3, Muscarinic acetylcholine receptor M1 (Homo sapiens) (UniProt P11229); assay: Displacement of [3H]pirenzepine from human muscarinic M1 receptor expressed in CHO cells at 10 uM; format: cell-based; summary of the method: as §2
T3 sequence (whole entry): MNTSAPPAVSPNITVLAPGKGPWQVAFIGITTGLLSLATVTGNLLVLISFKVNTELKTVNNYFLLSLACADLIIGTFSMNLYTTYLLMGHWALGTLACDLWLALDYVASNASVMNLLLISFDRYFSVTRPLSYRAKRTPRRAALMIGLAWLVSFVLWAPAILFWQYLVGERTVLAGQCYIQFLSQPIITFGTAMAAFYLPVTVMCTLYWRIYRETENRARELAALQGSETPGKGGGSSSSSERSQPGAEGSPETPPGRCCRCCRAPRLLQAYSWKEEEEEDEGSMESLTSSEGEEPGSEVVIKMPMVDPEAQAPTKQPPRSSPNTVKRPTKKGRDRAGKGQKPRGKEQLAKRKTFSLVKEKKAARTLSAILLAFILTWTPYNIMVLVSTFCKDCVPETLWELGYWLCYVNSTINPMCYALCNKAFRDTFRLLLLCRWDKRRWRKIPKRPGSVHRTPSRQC

[6] = Half life in Sprague-Dawley rat at 5 mg/kg, po; format: ADME, organism-based; design: dose 5 mg/kg, route oral; details: in vivo
Summary of the method: (§3)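 Sprague-Dawley rats given a single 5.0 mg/kg oral dose; pharmacokinetic parameters derived from plasma.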

[7] = target: Neuronal acetylcholine receptor; alpha4/beta2 (Rattus norvegicus) (UniProt P09483+P12390); assay: Displacement of [3H][…] from alpha-4-beta-2 nACh receptor in rat brain at 1 uM; format: tissue-based
Summary of the method: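 Rat brain homogenate binding using [3H][…]; percent block at 1 µM.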

Plasma [8] = assay: Fraction unbound in human plasma at 0.100 ug/mL; format: ADME, cell-free
Summary of the method: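 Human plasma protein binding as fraction unbound, measured at drug concentration 0.100 µg/mL.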

[9] = Ratio of drug level in brain to plasma in mouse at 10 mg/kg after 60 min; format: ADME, organism-based; design: dose 10 mg/kg
Summary of the method: (§4)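 Mouse brain uptake: brain and plasma concentrations after a 10 mg/kg dose, ratio taken at 5 and 60 min.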

[10] = Apparent permeability from apical to basolateral side in dog MDCK cells; format: ADME, cell-based, Canis lupus familiaris
Summary of the method: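 MDCK monolayer permeability measured apical to basolateral, expressed as Papp (x10^-6 cm/s).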

Rattus norvegicus [11] = assay: Reversal of amphetamine-induced auditory gating deficit in iv dosed rat auditory sensory gating model; details: read-out: MED
[12] = Ratio of drug level in brain to plasma in mouse at 10 mg/kg after 5 mins; format: ADME, organism-based; design: dose 10 mg/kg; summary of the method: as §4
[13] = target: Neuronal acetylcholine receptor subunit alpha-7 (Rattus norvegicus, UniProt Q05941); assay: Displacement of [3H]MLA from alpha-7 nACh receptor in rat brain; format: tissue-based
Sequence of Neuronal acetylcholine receptor subunit alpha-7 (Rattus norvegicus, UniProt Q05941) (Q05941 whole entry): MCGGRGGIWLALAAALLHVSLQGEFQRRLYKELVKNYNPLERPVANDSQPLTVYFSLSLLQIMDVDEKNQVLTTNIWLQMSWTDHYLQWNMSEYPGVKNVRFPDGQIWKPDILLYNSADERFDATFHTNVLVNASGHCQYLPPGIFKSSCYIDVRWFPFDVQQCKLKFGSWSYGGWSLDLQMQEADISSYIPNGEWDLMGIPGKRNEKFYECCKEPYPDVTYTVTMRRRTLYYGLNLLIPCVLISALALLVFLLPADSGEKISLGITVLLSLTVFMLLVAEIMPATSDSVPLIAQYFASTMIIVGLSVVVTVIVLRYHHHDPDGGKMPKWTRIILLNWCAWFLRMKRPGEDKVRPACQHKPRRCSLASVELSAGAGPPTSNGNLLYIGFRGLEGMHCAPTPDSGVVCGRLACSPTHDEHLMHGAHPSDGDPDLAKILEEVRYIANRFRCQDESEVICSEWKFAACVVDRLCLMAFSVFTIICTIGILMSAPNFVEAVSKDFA
Summary of the method: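 Rat brain homogenate binding with [3H]MLA; individual Ki values, mean ± SEM reported when more than 3 measurements.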

Rattus norvegicus [14] = assay: Volume of distribution at steady state in Sprague-Dawley rat at 5 mg/kg, po; format: ADME, organism-based; design: dose 5 mg/kg, route oral; details: in vivo; summary of the method: as §3
[15] = target: Muscarinic acetylcholine receptor M3 (Homo sapiens) (UniProt P20309); assay: Displacement of [3H]DAMP from human muscarinic M3 receptor expressed in CHO cells at 10 uM; format: cell-based; summary of the method: as §2
Sequence of Muscarinic acetylcholine receptor M3 (Homo sapiens) (P20309 whole entry, looked up): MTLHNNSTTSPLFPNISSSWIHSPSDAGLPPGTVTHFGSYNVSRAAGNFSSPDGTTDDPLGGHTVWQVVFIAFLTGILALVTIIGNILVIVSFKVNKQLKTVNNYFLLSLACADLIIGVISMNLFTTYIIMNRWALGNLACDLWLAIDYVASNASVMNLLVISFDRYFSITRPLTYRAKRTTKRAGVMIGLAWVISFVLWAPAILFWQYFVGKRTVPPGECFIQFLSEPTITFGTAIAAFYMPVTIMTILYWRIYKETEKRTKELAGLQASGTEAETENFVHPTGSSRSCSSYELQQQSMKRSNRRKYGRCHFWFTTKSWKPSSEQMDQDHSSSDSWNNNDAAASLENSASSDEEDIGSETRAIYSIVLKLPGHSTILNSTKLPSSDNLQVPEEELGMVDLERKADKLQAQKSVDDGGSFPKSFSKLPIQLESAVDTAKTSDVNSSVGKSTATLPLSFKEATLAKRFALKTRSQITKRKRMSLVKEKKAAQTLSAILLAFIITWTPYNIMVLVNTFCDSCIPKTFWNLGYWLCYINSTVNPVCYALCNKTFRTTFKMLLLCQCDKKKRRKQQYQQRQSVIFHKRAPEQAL

[16] = Clearance in Sprague-Dawley rat at 5 mg/kg, po; format: ADME, organism-based; design: dose 5 mg/kg, route oral; details: in vivo; summary of the method: as §3
[17] = target: T4, Neuronal acetylcholine receptor subunit alpha-7 (Homo sapiens, UniProt P36544); assay: Agonist activity at alpha7-5HT3 chimera expressed in human SH-EP1 cells by FLIPR assay; format: functional, cell-based
Target sequence in this assay (P36544 23-502 limits assumed): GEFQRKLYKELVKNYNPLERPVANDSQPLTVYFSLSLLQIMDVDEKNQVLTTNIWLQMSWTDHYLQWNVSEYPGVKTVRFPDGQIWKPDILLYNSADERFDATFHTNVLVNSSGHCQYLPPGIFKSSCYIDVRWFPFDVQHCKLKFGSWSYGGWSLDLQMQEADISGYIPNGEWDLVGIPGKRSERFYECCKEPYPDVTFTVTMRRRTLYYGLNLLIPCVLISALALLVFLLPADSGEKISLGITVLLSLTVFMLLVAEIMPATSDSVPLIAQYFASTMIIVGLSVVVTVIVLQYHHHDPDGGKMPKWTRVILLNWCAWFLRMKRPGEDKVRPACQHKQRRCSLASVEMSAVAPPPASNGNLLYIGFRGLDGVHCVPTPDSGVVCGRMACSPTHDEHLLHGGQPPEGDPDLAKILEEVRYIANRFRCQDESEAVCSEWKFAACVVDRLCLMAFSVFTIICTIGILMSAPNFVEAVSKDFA

[18] = Metabolic stability in rat liver microsomes assessed as hepatic extraction ratio after 30 mins; format: ADME, Microsome
Summary of the method: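 Rat liver microsome incubation; stability reported as fraction of compound remaining after 30 min relative to t0 concentration.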

Brain [19] = assay: Drug level in rat brain at 0.1 mg/kg, sc; format: ADME, organism-based; design: dose 0.1 mg/kg, route subcutaneous; details: in vivo
Summary of the method: (§5)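 Rats given amphetamine 1 mg/kg iv to disrupt gating, then test drug sc (0.01–1.0 mg/kg, n = 6-9). Gating is the conditioning/test EEG field potential ratio from paired tones at 0.5 Hz, monitored 30 min, expressed as % reversal. Brain and plasma levels taken about 37 min post-dose.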

[20] = Drug level in rat plasma at 1 mg/kg, sc twice daily for 6 days; format: ADME, organism-based; design: dose 1 mg/kg, route subcutaneous
Summary of the method: (§6)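 Rats dosed sc twice daily for 6 days with drug 1 mg/kg or 0.9% saline vehicle (n = 8). On day 7, amphetamine-induced gating deficit challenged with acute drug 1 mg/kg sc; brain and plasma exposures measured.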

Plasma [21] = assay: Drug level in rat plasma at 1 mg/kg, sc; format: ADME, organism-based; design: dose 1 mg/kg, route subcutaneous; details: in vivo; summary of the method: as §5
[22] = Toxicity in dog ECG model assessed as drug level causing no observable adverse effects; format: organism-based, Canis lupus familiaris; details: in vivo, read-out: Activity; summary of the method: as §1
Plasma [23] = assay: Drug level in rat plasma at 0.01 mg/kg, sc; format: ADME, organism-based; design: dose 0.01 mg/kg, route subcutaneous; details: in vivo; summary of the method: as §5
[24] = Drug level in rat plasma at 0.24 mg/kg, iv after 30 mins; format: ADME, organism-based; design: dose 0.24 mg/kg, route intravenous
Brain [25] = assay: Drug level in rat brain at 1 mg/kg, sc; format: ADME, organism-based; design: dose 1 mg/kg, route subcutaneous; details: in vivo, read-out: Drug uptake; summary of the method: as §5
[26] = Oral bioavailability in Sprague-Dawley rat at 5 mg/kg; format: ADME, organism-based; details: in vivo; summary of the method: as §3
[27] = Drug level in rat brain at 1 mg/kg, sc twice daily for 6 days; format: ADME, organism-based; design: dose 1 mg/kg, route subcutaneous; details: read-out: Drug uptake; summary of the method: as §6
[28] = target: T4, Neuronal acetylcholine receptor subunit alpha-7; assay: Displacement of [3H]MLA from alpha-7 nACh receptor in human IMR32 cells; format: cell-based, IMR-32
Target sequence in this assay (P36544 whole entry): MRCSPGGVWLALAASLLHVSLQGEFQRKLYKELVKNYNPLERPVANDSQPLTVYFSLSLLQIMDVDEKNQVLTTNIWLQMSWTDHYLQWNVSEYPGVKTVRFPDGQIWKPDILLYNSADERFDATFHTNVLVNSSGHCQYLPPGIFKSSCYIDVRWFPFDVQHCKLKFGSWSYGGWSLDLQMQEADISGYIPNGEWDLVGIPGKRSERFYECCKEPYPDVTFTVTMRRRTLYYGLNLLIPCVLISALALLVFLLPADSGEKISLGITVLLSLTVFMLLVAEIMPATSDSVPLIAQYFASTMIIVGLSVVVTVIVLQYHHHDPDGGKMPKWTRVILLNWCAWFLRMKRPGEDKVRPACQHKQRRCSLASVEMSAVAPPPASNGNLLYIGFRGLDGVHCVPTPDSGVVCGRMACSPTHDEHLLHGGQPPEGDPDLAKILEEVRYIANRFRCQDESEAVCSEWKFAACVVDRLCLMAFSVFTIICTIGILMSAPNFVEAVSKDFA

Plasma [29] = assay: Drug level in rat plasma at 0.1 mg/kg, sc; format: ADME, organism-based; design: dose 0.1 mg/kg, route subcutaneous; details: in vivo; summary of the method: as §5
Rattus norvegicus [30] = assay: Reversal of amphetamine-induced auditory gating deficit in rat at 1 mg/kg, sc twice daily for 6 days; format: functional, organism-based; design: dose 1 mg/kg; summary of the method: as §6
Brain [31] = assay: Drug level in rat brain at 0.01 mg/kg, sc; format: ADME, organism-based; design: dose 0.01 mg/kg, route subcutaneous; details: in vivo, read-out: Drug uptake; summary of the method: as §5
hERG (KCNH2) = hERG (KCNH2) (Homo sapiens, UniProt Q12809); assay: Inhibition of human ERG expressed in HEK293 cells at 20 uM; format: cell-based; details: HEK293 cells that express hERG
Sequence of hERG (KCNH2) (Q12809 whole entry): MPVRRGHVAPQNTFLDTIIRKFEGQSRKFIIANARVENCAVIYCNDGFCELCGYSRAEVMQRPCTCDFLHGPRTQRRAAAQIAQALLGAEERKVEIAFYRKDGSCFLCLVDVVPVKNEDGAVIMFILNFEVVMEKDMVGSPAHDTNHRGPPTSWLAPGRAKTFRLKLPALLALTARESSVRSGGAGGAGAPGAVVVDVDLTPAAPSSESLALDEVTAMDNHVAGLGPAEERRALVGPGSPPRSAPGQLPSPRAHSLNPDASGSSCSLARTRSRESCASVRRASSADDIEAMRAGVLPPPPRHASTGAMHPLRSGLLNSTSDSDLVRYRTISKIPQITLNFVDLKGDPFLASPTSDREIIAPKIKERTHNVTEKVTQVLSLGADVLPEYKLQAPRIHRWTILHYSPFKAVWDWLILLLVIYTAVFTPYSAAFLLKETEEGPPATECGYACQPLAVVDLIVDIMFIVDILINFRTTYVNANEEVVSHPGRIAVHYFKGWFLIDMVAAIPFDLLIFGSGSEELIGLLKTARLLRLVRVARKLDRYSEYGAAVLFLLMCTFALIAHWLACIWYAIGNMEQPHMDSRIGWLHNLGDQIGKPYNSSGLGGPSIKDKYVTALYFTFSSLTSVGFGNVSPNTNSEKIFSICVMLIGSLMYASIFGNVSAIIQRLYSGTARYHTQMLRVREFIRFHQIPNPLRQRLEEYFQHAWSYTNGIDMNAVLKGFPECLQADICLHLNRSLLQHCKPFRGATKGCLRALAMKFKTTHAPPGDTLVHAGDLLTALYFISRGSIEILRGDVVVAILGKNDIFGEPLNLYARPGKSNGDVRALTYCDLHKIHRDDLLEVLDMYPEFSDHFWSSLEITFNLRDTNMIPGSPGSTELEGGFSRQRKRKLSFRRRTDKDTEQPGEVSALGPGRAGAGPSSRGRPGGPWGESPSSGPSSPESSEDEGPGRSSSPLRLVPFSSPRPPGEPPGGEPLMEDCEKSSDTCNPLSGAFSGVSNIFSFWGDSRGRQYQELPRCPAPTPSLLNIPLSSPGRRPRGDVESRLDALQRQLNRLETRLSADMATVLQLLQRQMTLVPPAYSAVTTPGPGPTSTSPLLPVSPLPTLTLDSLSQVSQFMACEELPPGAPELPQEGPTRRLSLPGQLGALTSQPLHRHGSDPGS
Summary of the method: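 Patch-clamp on hERG current (IKr) in HEK cells; percent inhibition at 20 µM; aqueous solubility checked by HPLC in pH 7 buffer.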

Rattus norvegicus [32] = assay: Reversal of amphetamine-induced auditory gating deficit in sc dosed rat auditory sensory gating model; format: functional; summary of the method: as §5

## O=C(N[C@H]1CN2CCC1CC2)c1cc2ccoc2cn1 [PHA-543613]
[1]
  Ki: 630 nM
[2]
  Cmax: 3.8 µM
[3]
  Activity: 23%
[4]
  half-life: > 120 min
[5]
  Activity: 16%
[6]
  half-life: 36 min
[7]
  Activity: 13%
Plasma [8]
  fraction unbound: 0.83
[9]
  Kp at 1 h: 1.5
[10]
  Papp A→B: 34 ×10⁻⁶ cm/s
Rattus norvegicus [11]
  minimal effective dose: 0.24 mg/kg
[12]
  Kp at 5 min: 1.5
[13]
  Ki: 9 nM
Rattus norvegicus [14]
  Vdss: 1.8 L/kg
[15]
  Activity: 33%
[16]
  CL/F: 33 mL/min/kg

## O=C(N[C@@H]1C[C@H]2CCN(C2)C1)c1cc2cccn2cn1
[17]
  EC50: 129 nM
[13]
  Ki: 14 nM
[18]
  hepatic extraction ratio at 0.5 h: 0.86

## O=C(N[C@H]1CN2CCC1CC2)c1ccc(Cl)cc1 [PNU-282987]
[17]
  EC50: 128 nM
[18]
  hepatic extraction ratio at 0.5 h: < 0.27

## O=C(N[C@@H]1C[C@H]2CCN(C2)C1)c1cc2ccoc2cn1
[1]
  Ki: 350 nM
Brain [19]
  concentration: 47 nM
[2]
  Cmax: 22 µM
[3]
  Activity: 25%
[4]
  half-life: > 120 min
[5]
  Activity: 16%
[17]
  EC50: 46 nM
[20]
  concentration at 144 h: 490 nM
Plasma [21]
  concentration: 1100 nM
[6]
  half-life: 48 min
[22]
  NOAEL: 40 mg/kg
[7]
  Activity: < 1%
Plasma [23]
  concentration: 12 nM
[24]
  concentration at 0.5 h: 130 nM
[9]
  Kp at 1 h: 1.88
Brain [25]
  concentration: 1200 nM
[26]
  bioavailability: 40%
[10]
  Papp A→B: 21 ×10⁻⁶ cm/s
[27]
  concentration at 144 h: 350 nM
[28]
  Ki: 9 nM
Plasma [29]
  concentration: 60 nM
[12]
  Kp at 5 min: 1.52
[13]
  Ki: 2.9 nM
Rattus norvegicus [14]
  Vdss: 2.4 L/kg
[15]
  Activity: 15%
Rattus norvegicus [30]
  Activity: Active
[16]
  CL/F: 72 mL/min/kg
Brain [31]
  concentration: 5.3 nM
hERG (KCNH2)
  inhibition at 20 µM: 25%
Rattus norvegicus [32]
  Activity: Dose-dependent effect
Rattus norvegicus [32]; read-out: MED
  minimal effective dose: 0.1 mg/kg
